Screens from PubChem BioAssay.
NPR2 activator: GC-B (human) receptor activation; activation, % at 10 µM; HEK293-GC-B cells, CNP EC30, cGMP TR-FRET; 0% at EC30 CNP, 100% saturating CNP; hit rate 0.11% among 370,000;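 active = activation at 10 µM reaching about 35% in either raw or pattern-adjusted values, limit read from the data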
Fh CTSL1 inh: cathepsin L1 inhibition, PFM18AAP counter-screen; inhibition, % at 5.96 µM; hit rate 0.49% among 300,000; AID 1906; recombinant F. hepatica cathepsin L1, Z-Leu-Arg-MCA fluorescence;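 active = inhibition above the mean of all tested compounds plus 3 SD, set per screening campaign, cut at about 17% in these data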
ARFGAP1 inhibitor: rat ARFGAP1 inhibition; hit rate 0.26% among 360,000; inhibition, % at 16.5 µM; Arfgap1-stimulated ARF1 GTP hydrolysis, GDP FP detection;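 active = inhibition above a per-plate limit, mean inhibition of low control wells plus 3 SD, cut at about 25% in these data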
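system = rat Arfgap1 catalytic domain, aa 1-136 | technique = FP, GDP Alexa 633 tracer displaced from anti-GDP antibody, 620/688 nm | compound = one concentration, 16.5 µM, DMSO 1.26% | medium = HEPES-based buffer, pH 7.5 | timing = compound-enzyme preincubation 20 min, reaction 120 min, detection 60 min, 25 °C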
ASAP1 inh: inhibitors of human ASAP1 ArfGAP activity; Q9ULH1; hit rate 0.19% among 360,000; ASAP1-stimulated ARF1 GTP hydrolysis, GDP FP detection; inhibition, % at 16.5 µM; AID 624377; in the data active = inhibition above about 25%
HCV core dimer: blocks dimerization of HCV core protein | TR-FRET GST/Flag-core106 dimerization, 1536-well | inhibition, % at 5 µM | hit rate 0.33% among 300,000 | AID 1899;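 active = inhibition above the mean of all tested compounds plus 3 SD, set per screening campaign, cut at about 45% in these data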
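System – GST-tagged and Flag-tagged HCV core protein residues 1-106 · Repeats – one well for each compound · Technique – TR-FRET 671 and 617 nm emission · Doses – one concentration, 5 µM, in 0.5% DMSO · Times – 4 h, 22.5 °C incubation · Also added – Eu donor and XL665 acceptor anti-tag antibodies · Measure – percent inhibition of core106 dimerization signal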
GC-A act: GC-A (human) enzyme activation; P16066; HEK293 GC-A cells, cGMP TR-FRET, EC30 ANP; 0% at EC30 ANP, 100% saturating ANP; activation, % at 10 µM; hit rate 0.14% among 370,000; in the data active = activation above about 40%
Target sequence (P16066 whole entry, looked up): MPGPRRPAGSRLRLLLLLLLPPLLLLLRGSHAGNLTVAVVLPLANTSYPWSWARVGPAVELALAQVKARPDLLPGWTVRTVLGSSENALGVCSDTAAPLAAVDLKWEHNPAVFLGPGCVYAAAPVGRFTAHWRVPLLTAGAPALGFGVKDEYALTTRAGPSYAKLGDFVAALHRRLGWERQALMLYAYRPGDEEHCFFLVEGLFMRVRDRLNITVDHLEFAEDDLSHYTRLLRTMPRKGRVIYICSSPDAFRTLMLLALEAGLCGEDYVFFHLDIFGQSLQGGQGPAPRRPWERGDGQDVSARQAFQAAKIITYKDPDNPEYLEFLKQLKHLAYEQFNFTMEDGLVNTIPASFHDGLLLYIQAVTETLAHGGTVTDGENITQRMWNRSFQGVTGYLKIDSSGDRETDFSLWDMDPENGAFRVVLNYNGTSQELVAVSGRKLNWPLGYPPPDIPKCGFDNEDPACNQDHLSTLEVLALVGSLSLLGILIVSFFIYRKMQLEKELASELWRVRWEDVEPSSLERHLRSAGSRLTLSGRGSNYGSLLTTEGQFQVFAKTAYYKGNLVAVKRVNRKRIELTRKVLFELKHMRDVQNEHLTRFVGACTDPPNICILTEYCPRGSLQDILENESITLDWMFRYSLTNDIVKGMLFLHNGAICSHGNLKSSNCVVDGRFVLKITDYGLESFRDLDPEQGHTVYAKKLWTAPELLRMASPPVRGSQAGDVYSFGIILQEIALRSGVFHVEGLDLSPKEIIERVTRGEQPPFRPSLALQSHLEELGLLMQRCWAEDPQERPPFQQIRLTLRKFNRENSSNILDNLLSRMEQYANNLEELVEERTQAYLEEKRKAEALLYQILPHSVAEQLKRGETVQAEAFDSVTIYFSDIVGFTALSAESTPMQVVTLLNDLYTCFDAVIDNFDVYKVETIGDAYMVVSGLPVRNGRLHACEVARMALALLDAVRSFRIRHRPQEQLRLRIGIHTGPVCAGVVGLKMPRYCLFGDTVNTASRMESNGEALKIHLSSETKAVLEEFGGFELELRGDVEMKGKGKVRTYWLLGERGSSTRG
Hits are given with their value; i = inactive; nt = no result shown. This is a sample that favours compounds with a hit; in the whole collection about 1.2% have one here.

SMILES | NPR2 activator | Fh CTSL1 inh | ARFGAP1 inhibitor | ASAP1 inh | HCV core dimer | GC-A act
NC(Cc1ccc(C(F)(F)F)cc1)c1csc(Nc2ccc(C(=O)NCCCO)cn2)n1 (stereo not given) | i | nt | i | i | nt | i
O=C(Nc1nccs1)c1cc(Cl)nc2ccccc12 | i | i | i | i | i | i
CCCCCCCCCCC[C@@H](C[C@@H]1OC(=O)[C@H]1CCCCCC)OC(=O)[C@H](CC(C)C)NC=O | i | 21 | i | i | i | i
Cn1cnnc1Sc1ccc(/C=C(\CCC(=O)O)c2nc3ccccc3s2)cc1[N+](=O)[O-] | i | i | i | i | i | i
Cc1ccc2[nH]cc(C(=O)CCl)c2c1 | i | 61 | i | i | i | i
N#Cc1c(Nc2ccccc2)sc(C(=O)c2ccc(F)cc2)c1N | i | i | i | i | i | i
COc1ccc(-c2nc(/C=C3\C(C)=Nc4ccccc43)c(O)o2)cc1 | i | i | i | i | i | i
CC(=O)Nc1ccc(NC(=O)C2CCCN2C(=O)NC2CCCCC2)cc1 (stereo not given) | i | i | i | i | i | i
COC(=O)c1cc2c(c3c4cc(F)ccc4n(S(=O)(=O)c4cccc(C)c4)c13)C(=O)N(Cc1ccco1)C2 | i | nt | i | i | nt | i
Cc1cccc(CS(=O)(=O)c2nnc([C@H](Cc3ccccc3)NC(=O)OC(C)(C)C)o2)c1 | nt | 31 | nt | nt | i | nt
CC(=O)Nc1ccc(N=Cc2nc(-c3ccc(C)cc3)oc2O)cc1 | i | i | i | i | 65 | i
COc1ccc(C(=O)/C=C/c2cc(OC)c(O)c(OC)c2)c(F)c1 | i | i | i | i | i | i
CCc1cc(C(=O)N=Nc2c(O)[nH]c3ccc([N+](=O)[O-])cc23)c2ccccc2n1 | i | i | i | i | 58 | i
O=C1NCCCC2c3c(cc(Br)c(O)c3Br)OC12N1CCOCC1 (stereo not given) | i | i | i | i | i | i
O=C1NCCCC2c3cc(O)c4ccccc4c3OC12N1CCCCC1 (stereo not given) | i | 29 | i | i | i | i
CC(C)(C)OC(=O)N1CCC(C(=O)N[C@@H](Cc2ccccc2)C(=O)O)(c2ccccc2)CC1 | i | i | i | i | i | i
CCOc1ccc(C(=O)N(CN2CCCC2=O)c2ccccc2)cc1 | i | i | i | i | i | i
CCN(CC)CC(=O)Nc1c(C)cccc1C | i | i | i | i | i | i
O=C(NCCc1ccc(F)cc1)c1ccncc1 | i | i | i | i | i | i
O=C(Cn1ncc2c(=O)oc3ccccc3c21)N(Cc1ccco1)C1CCCCC1 | i | 44 | i | i | i | i
CCC1CCc2sc(C(=O)OCC(=O)N(CCOC)c3c(N)n(Cc4ccccc4)c(=O)[nH]c3=O)cc2C1 (stereo not given) | i | i | i | i | i | i
O=S1(=O)CCC(N=Cc2ccc(-c3ccc(Cl)cc3)o2)C1 (stereo not given) | i | i | i | i | i | i
O=C(NCc1ccccc1)/C(=C/c1ccco1)NC(=O)c1ccco1 | i | 28 | i | i | i | i
O[C@@H]([C@H](O)[C@H](O)CBr)[C@H](O)CBr | i | 26 | i | i | i | i
Cc1ccc(-c2csc(NC(=O)CN3C(=O)CCC3=O)n2)cc1 | i | i | i | i | i | 55
SMILES | NPR2 activator | Fh CTSL1 inh | ARFGAP1 inhibitor | ASAP1 inh | HCV core dimer | GC-A act
O=C(O)c1ccc(-c2cccc(Cl)c2)o1 | i | i | i | i | i | i
COc1ccc(C2=NN(C(N)=S)C(c3ccco3)C2)cc1 (stereo not given) | i | 62 | i | i | i | i
COc1ccccc1NC1=C(N2CCCCC2)C(=O)c2ccccc2C1=O | nt | 62 | nt | nt | i | nt
Cn1c(N)c(C(=O)COC(=O)c2cc(S(=O)(=O)N3CCOCC3)ccc2F)c(=O)n(C)c1=O | 37 | nt | i | i | nt | i
CCCN(CCC)CCNC(=O)C(NS(=O)(=O)c1ccc2c(c1)CCC(=O)N2)c1ccccc1 (stereo not given) | nt | 31 | nt | nt | i | nt
Nc1sc(Cc2ccccc2)cc1C(=O)c1c(-c2ccccc2)[nH]c2ccccc12 | i | nt | i | i | nt | 60
Brc1cc(Br)c2nc(-c3cccs3)ccc2c1 | i | i | i | i | 48 | i
CCc1cc2cc(C(=O)Nc3ccc(C)cc3)sc2s1 | i | i | i | i | 52 | i
Cc1cccc(NC(=O)C(=O)NCC2CCCN2S(=O)(=O)c2ccccc2)c1 (stereo not given) | i | i | i | i | i | i
O=C(Nc1cc(S(=O)(=O)N2CCOCC2)ccc1N1CCCCC1)c1ccccc1 | i | nt | i | i | nt | i
COc1ccc(S(=O)(=O)N2CCOCC2)cc1NC(=O)c1cccc(-n2cccc2)c1 | i | i | i | i | 65 | i
O=C(O)c1cc(Cl)c2c(c1)[C@@H]1C=CC[C@@H]1[C@H](c1ccc(S(=O)(=O)N3CCOCC3)cc1)N2 | nt | i | nt | nt | i | nt
CC1=C(C(=O)OC(C)C)C(c2cccc(F)c2)n2ncnc2N1 (stereo not given) | i | i | i | i | i | i
CCn1c(=O)c(C(=O)CN2c3ccccc3CC2C)c(N)n(Cc2ccccc2)c1=O (stereo not given) | i | i | i | i | i | 41
CCCN1Cc2cccc(C(=O)NCc3cccs3)c2C1=O | i | 18 | i | i | i | i
c1ccc(COCCCn2cc(-c3ccccc3)nn2)cc1 | i | i | i | i | i | i
N#C/C(=C\c1ccc(O)c(O)c1)C(=O)Nc1cccc2ncccc12 | i | i | i | i | 65 | i
O=C(CN(C(=O)c1csnn1)c1cccc(F)c1)NCc1ccc2c(c1)OCO2 | i | i | i | i | i | i
CCN1/C(=C/C=C/C=C/C=C/c2sc3ccccc3[n+]2CC)Sc2ccccc21 | i | i | 32 | i | i | i
Cc1ccc(-c2cc(C(=O)NC3=NCCS3)c3cc(Br)ccc3n2)o1 | nt | i | nt | nt | 51 | nt
CC1=Nc2ccccc2/C1=C/c1nc(-c2ccc(C)s2)oc1O | i | 25 | i | i | i | i
CCCn1c(=NC(=O)CCS(=O)(=O)c2ccccc2)sc2cc(S(N)(=O)=O)ccc21 | i | i | i | i | i | i
CNc1nc(-c2ccccc2)nc(-c2ccc(OC)cc2)c1C#N | i | i | i | i | i | i
CCOc1cc(CNCCc2ccc(S(N)(=O)=O)cc2)ccc1OCC(=O)NC1CCCCC1 | i | i | i | i | i | i
CCOC(=O)COc1ccc2c(=O)c(-c3ccccc3OC)coc2c1 | i | i | i | i | 61 | i
Cc1ccc(-c2csc(NC(=O)c3ccno3)n2)cc1 | i | i | i | i | 62 | i
